Results: ChEMBL document CHEMBL1122823, “Synthesis and receptor-binding affinity of fluorotamoxifen, a possible estrogen-receptor imaging agent” (J Med Chem, 1985)
Where “and” joins values, the source holds several entries; their conditions need not be identical. Identical values can stand only once.

Key:
[1] = Dissociation constant was evaluated; type: physicochemical
Summary of the method: (§1)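 Rat uterine cytosol from 19-day-old immature Sabra rats, homogenized at 0 °C in TEG buffer (pH 7.4, 10% glycerol, 0.01 M DTT) and spun to 105000g, diluted to 2 uteri/mL. […] Free ligand removed with 2.5% dextran-coated charcoal. Nonspecific binding taken with 10000-fold excess. KA = KL·A50/([L*]+KL), with free [L*] 10 nM.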

[2] = molecular target: T1, Estrogen receptor (Rattus norvegicus) (UniProt P06211+Q62986); assay: Percent uterotrophic effect at 0.1 ug/day dose compared to estradiol; type: functional
[3] = molecular target: T1, Estrogen receptor (Rattus norvegicus); assay: Uterotrophic effect in rats at 0.1 ug/day dose; type: functional, tissue-based; settings: Uterus
[4] = molecular target: T1, Estrogen receptor (Rattus norvegicus); assay: Uterotrophic effect in rats uterine at 0.01 ug/day dose; type: functional, tissue-based; settings: Uterus
[5] = molecular target: T1, Estrogen receptor (Rattus norvegicus); assay: Uterotrophic effect in rats uterine at 0.03 ug/day dose; type: functional, tissue-based; settings: Uterus
[6] = molecular target: T1, Estrogen receptor (Rattus norvegicus); assay: Uterotrophic effect in rats uterine at 0.3 ug/day dose; type: functional, tissue-based; settings: Uterus
[7] = molecular target: T1, Estrogen receptor (Rattus norvegicus); settings: Uterus
[8] = molecular target: T1, Estrogen receptor (Rattus norvegicus); settings: Uterus; remark: listed apart in the source
[9] = molecular target: T1, Estrogen receptor (Rattus norvegicus); settings: Uterus; remark: listed apart in the source
[10] = Dissociation constant was evaluated.; type: functional; summary of the method: as §1
[11] = molecular target: T1, Estrogen receptor (Rattus norvegicus); assay: Percent uterotrophic effect at 10 ug/day dose compared to estradiol; type: functional
[12] = molecular target: T1, Estrogen receptor (Rattus norvegicus); assay: Uterotrophic effect in rats at 10 ug/day dose; type: functional, tissue-based; settings: Uterus
[13] = molecular target: T1, Estrogen receptor (Rattus norvegicus)
[14] = molecular target: T1, Estrogen receptor (Rattus norvegicus); assay: Percent uterotrophic effect at 500 ug/day dose compared to estradiol; type: functional
[15] = molecular target: T1, Estrogen receptor (Rattus norvegicus); assay: Uterotrophic effect in rats uterine at 500 ug/day dose; type: functional, tissue-based; settings: Uterus
[16] = molecular target: T1, Estrogen receptor (Rattus norvegicus); assay: Uterotrophic effect in rats uterine at 500 ug/day dose in the presence of 0.08 ug estradiol; type: functional, tissue-based; settings: Uterus
[17] = molecular target: T1, Estrogen receptor (Rattus norvegicus); assay: Uterotrophic effect in rats uterine at 500 ug/day dose in the presence of 0.2 ug estradiol; type: functional, tissue-based; settings: Uterus
[18] = molecular target: T1, Estrogen receptor (Rattus norvegicus); assay: Uterotrophic effect in rats uterine at 500 ug/day dose in the presence of 10 ug estradiol; type: functional, tissue-based; settings: Uterus
[19] = molecular target: T1, Estrogen receptor (Rattus norvegicus); assay: Uterotrophic effect in rats uterine at 500 ug/day dose in the presence of 0.10 ug estradiol; type: functional, tissue-based; settings: Uterus
[20] = molecular target: T1, Estrogen receptor (Rattus norvegicus); assay: Uterotrophic effect in rats uterine at 100 ug/day dose in the presence of 0.20 ug estradiol; type: functional, tissue-based; settings: Uterus
[21] = molecular target: T1, Estrogen receptor (Rattus norvegicus); assay: Uterotrophic effect in rats uterine at 100 ug/day dose in the presence of 10 ug estradiol; type: functional, tissue-based; settings: Uterus
[22] = molecular target: T1, Estrogen receptor (Rattus norvegicus); assay: Uterotrophic effect in rats uterine at 100 ug/day dose in the presence of 0.05 ug hexestrol; type: functional, tissue-based; settings: Uterus
[23] = molecular target: T1, Estrogen receptor (Rattus norvegicus); assay: Uterotrophic effect in rats uterine at 10 ug/day dose in the presence of 0.08 ug estradiol; type: functional, tissue-based; settings: Uterus
[24] = molecular target: T1, Estrogen receptor (Rattus norvegicus); assay: Uterotrophic effect in rats uterine at 100 ug/day dose; type: functional, tissue-based; settings: Uterus
[25] = molecular target: T1, Estrogen receptor (Rattus norvegicus); assay: Uterotrophic effect in rats uterine at 1 ug/day dose in the presence of 0.08 ug estradiol; type: functional, tissue-based; settings: Uterus
[26] = molecular target: T1, Estrogen receptor (Rattus norvegicus); assay: Percent uterotrophic effect at 50 ug/day dose compared to estradiol; type: functional
[27] = molecular target: T1, Estrogen receptor (Rattus norvegicus); assay: Uterotrophic effect in rats uterine at 50 ug/day dose; type: functional, tissue-based; settings: Uterus
[28] = molecular target: T1, Estrogen receptor (Rattus norvegicus); assay: Percent uterotrophic effect at 100 ug/day dose compared to estradiol; type: functional
[29] = molecular target: T1, Estrogen receptor (Rattus norvegicus); assay: Uterotrophic effect in rats uterine at 10 ug/day dose; type: functional, tissue-based; settings: Uterus
[30] = molecular target: T1, Estrogen receptor (Rattus norvegicus); assay: Uterotrophic effect in rats uterine at 100 ug/day dose in the presence of 0.1 ug estradiol; type: functional, tissue-based; settings: Uterus
[31] = molecular target: T1, Estrogen receptor (Rattus norvegicus); assay: Uterotrophic effect in rats uterine at 100 ug/day dose in the presence of 0.5 ug hexestrol; type: functional, tissue-based; settings: Uterus
[32] = molecular target: T1, Estrogen receptor (Rattus norvegicus); assay: Uterotrophic effect in rats uterine at 10 ug/day dose in the presence of 0.16 ug estradiol; type: functional, tissue-based; settings: Uterus
[33] = molecular target: T1, Estrogen receptor (Rattus norvegicus); assay: Uterotrophic effect in rats uterine at 1000 ug/day dose; type: functional, tissue-based; settings: Uterus
[34] = molecular target: T1, Estrogen receptor (Rattus norvegicus); assay: Uterotrophic effect in rats uterine at 1000 ug/day dose in the presence of 0.16 ug estradiol; type: functional, tissue-based; settings: Uterus

CC/C(=C(/CC)c1ccc(O)cc1)c1ccc(O)cc1 [DIETHYLSTILBESTROL]
KA [1]: 400 pM

CC[C@H](c1ccc(O)cc1)[C@@H](CC)c1ccc(O)cc1
Effect [2]: 143%
Max uterine weight [3]: 62.6 mg
Uterine weight [4]: 29.3
Uterine weight [5]: 62.6
Uterine weight [6]: 94.5
Uterine weight [7]: 86.8
Uterine weight [8]: 90.2
Uterine weight [9]: 97.3

CC/C(=C(/c1ccc(O)cc1)c1ccc(F)cc1)c1ccccc1
KA [10]: 63 nM
Effect [11]: 140%
Max uterine weight [12]: 97 mg
A50 [13]: 670 nM

CC/C(=C(\c1ccc(N)cc1)c1ccc(OCCN(C)C)cc1)c1ccccc1
Effect [14]: 76%
Max uterine weight [15]: 54 mg
Uterine weight [15]: 54
Uterine weight [16]: 56.5
Uterine weight [17]: 62
Uterine weight [18]: 67.2
Uterine weight [19]: 46
Uterine weight [20]: 43
Uterine weight [21]: 57.1
Uterine weight [22]: 46 and 70.3
Uterine weight [23]: 54.8
Uterine weight [24]: 50.3
Uterine weight [25]: 58.2
A50 [13]: 20 nM
Uterine weight [8]: 29.6
Uterine weight [9]: 44

CC/C(=C(/c1ccc(O)cc1)c1ccc(NC(C)=O)cc1)c1ccccc1
Effect [26]: 98%
Max uterine weight [27]: 65.8 mg
A50 [13]: 1200 nM

CC/C(=C(\c1ccc(F)cc1)c1ccc(OCCN(C)C)cc1)c1ccccc1
Effect [28]: 108%
Uterine weight [29]: 68.9
Uterine weight [30]: 74
Uterine weight [20]: 73.8
Uterine weight [21]: 80.3
Uterine weight [22]: 70.4
Uterine weight [31]: 71.2
Uterine weight [32]: 72.2
Uterine weight [33]: 85.7
Uterine weight [34]: 76.9
Max uterine weight [24]: 76.4 mg
Uterine weight [24]: 76.4
A50 [13]: 5000 nM

CC/C(=C(\c1ccc(NC(C)=O)cc1)c1ccc(ON(C)C)cc1)c1ccccc1
Effect [26]: 60%
Max uterine weight [27]: 41.8 mg
